According to ChEMBL document CHEMBL3297654, “Synthesis, antimicrobial and cytotoxic activities, and structure-activity relationships of gypsogenin derivatives against human cancer cells” (Eur J Med Chem, 2014):
Converted amounts (≈) assume the structure as drawn. The source made the active and inactive calls. The calls are words filed in the database; no cut-off is given here.

Legend:
Klebsiella pneumoniae = experiment: Antimicrobial activity against Klebsiella pneumoniae ATCC 13882 assessed as zone of inhibition at 30 uL for 24 hrs at 37 degC by disk diffusion test; assay type: functional, organism-based
Outline: (§1)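 Compound (30 µL of a fresh 1000 µg/mL DMSO stock) goes into a 6 mm well cut in Mueller Hinton agar inoculated with 0.1 mL broth culture adjusted to 0.5 McFarland (about 1×10^8 cells/mL). Plates are incubated 24 h at 37 °C, then zone of inhibition diameter is measured in mm.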

HL-60 [1] = experiment: Induction of apoptosis in human HL60 cells at 20 uM after 48 hrs by Hoechst 33258/propidium iodide staining based phase contrast microscopic analysis; assay type: functional
Outline: (§2)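 Cells in 48-well plates treated with 0.5, 10, 20 or 40 µM for 24 and 48 h. Values are read at 48 h, 20 µM for test agents and 0.5 µM for controls. Staining is Hoechst 33258/propidium iodide double staining with fluorescence microscopy. Blue nuclei are viable or early-to-mid apoptotic, and pink nuclei are late apoptotic or necrotic. Apoptosis and necrosis are scored from chromatin condensation as % of cells. Cells are grown at 37 °C in 5% CO2 in RPMI, DMEM or McCoy's 5A with 10–15% heat-inactivated FCS.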

HeLa [2] = experiment: Antiproliferative activity against human HeLa cells after 24 and 72 hrs by MTT assay; assay type: functional, cell-based
Outline: (§3)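 ATCC human cell lines are kept in RPMI, DMEM or McCoy's 5A with 10–15% heat-inactivated FCS at 37 °C and 5% CO2. They are seeded at 1×10^4–1×10^5 cells/mL in 48-well plates and exposed to 0.5, 10, 20 or 40 µM. Viability is read by MTT (590 nm) at 24 and 72 h. Growth is expressed relative to untreated cells and IC50 is fitted, in triplicate.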

Bacillus subtilis [3] = experiment: Antimicrobial activity against Bacillus subtilis ATCC 6633 for 24 hrs by microdillution method; assay type: functional; conditions: ATCC 6633, 24 h
Outline: (§4)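 Broth microdilution. Compound is dissolved in DMSO (2 mg/mL) and diluted in Mueller Hinton broth as two-fold serial dilutions from 256 to 0.125 µg/mL. Bacteria are pre-grown in nutrient broth at 30 °C, and the final inoculum is about 10^6 cfu/mL. Tests are incubated 37 °C for 24 h. MIC is the lowest concentration giving complete inhibition. Streptomycin is the positive control.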

HL-60 [4] = experiment: Induction of necrosis in human HL60 cells at 20 uM after 48 hrs by Hoechst 33258/propidium iodide staining based phase contrast microscopic analysis; assay type: functional; outline: as §2
Cyberlindnera jadinii = experiment: Antimicrobial activity against Candida utilis ATCC 9950 assessed as zone of inhibition at 30 uL for 24 hrs at 30 degC by disk diffusion test; assay type: functional, organism-based
Outline: (§5)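 Agar well diffusion on Mueller Hinton agar seeded with 0.1 mL broth culture (18–24 h), adjusted to 0.5 McFarland (about 1×10^8 bacteria or 1×10^6 yeast cells/mL). A 6 mm well is filled with 30 µL of compound from a fresh 1000 µg/mL DMSO stock. Plates are held at 30 °C for 24 h and inhibition zone diameter is read in mm.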

HT-29 [5] = experiment: Induction of necrosis in human HT-29 cells at 20 uM after 48 hrs by Hoechst 33258/propidium iodide staining based phase contrast microscopic analysis; assay type: functional; outline: as §2
MCF7 [6] = experiment: Antiproliferative activity against human MCF7 cells after 24 and 72 hrs by MTT assay; assay type: functional, cell-based; outline: as §3
Bacillus cereus [7] = experiment: Antimicrobial activity against Bacillus cereus ATCC 11778 for 24 hrs by microdillution method; assay type: functional; conditions: ATCC 11778, 24 h; outline: as §4
HT-29 [8] = experiment: Induction of apoptosis in human HT-29 cells at 20 uM after 48 hrs by Hoechst 33258/propidium iodide staining based phase contrast microscopic analysis; assay type: functional; outline: as §2
Caco-2 [9] = experiment: Antiproliferative activity against human Caco2 cells after 24 and 72 hrs by MTT assay; assay type: functional, cell-based; outline: as §3
MCF7 [10] = experiment: Induction of apoptosis in human MCF7 cells at 20 uM after 48 hrs by Hoechst 33258/propidium iodide staining based phase contrast microscopic analysis; assay type: functional; outline: as §2
SAOS-2 [11] = experiment: Induction of necrosis in human Saos2 cells at 20 uM after 48 hrs by Hoechst 33258/propidium iodide staining based […] microscopic analysis; assay type: functional; outline: as §2
Saccharomyces cerevisiae = experiment: Antimicrobial activity against Saccharomyces cerevisiae ATCC 9763 assessed as zone of inhibition at 30 uL for 24 hrs at 30 degC by disk diffusion test; assay type: functional, organism-based; outline: as §5
Bacillus subtilis [12] = experiment: Antimicrobial activity against Bacillus subtilis ATCC 6633 assessed as zone of inhibition at 30 uL for 24 hrs at 30 degC by disk diffusion test; assay type: functional; outline: as §5
Caco-2 [13] = experiment: Induction of necrosis in human Caco2 cells at 20 uM after 48 hrs by Hoechst 33258/propidium iodide staining based phase contrast microscopic analysis; assay type: functional; outline: as §2
HL-60 [14] = experiment: Antiproliferative activity against human HL60 cells after 24 and 72 hrs by MTT assay; assay type: functional, cell-based; outline: as §3
Bacillus thuringiensis [15] = experiment: Antimicrobial activity against Bacillus thuringiensis for 24 hrs by microdillution method; assay type: functional; outline: as §4
Salmonella typhimurium = experiment: Antimicrobial activity against Salmonella typhimurium ATCC 14028 assessed as zone of inhibition at 30 uL for 24 hrs at 37 degC by disk diffusion test; assay type: functional, organism-based; conditions: Salmonella enterica subsp. enterica serovar Typhimurium; outline: as §1
Caco-2 [16] = experiment: Induction of apoptosis in human Caco2 cells at 20 uM after 48 hrs by Hoechst 33258/propidium iodide staining based phase contrast microscopic analysis; assay type: functional; outline: as §2
Proteus vulgaris = experiment: Antimicrobial activity against Proteus vulgaris ATCC 33420 assessed as zone of inhibition at 30 uL for 24 hrs at 37 degC by disk diffusion test; assay type: functional, organism-based; outline: as §1
Bacillus thuringiensis [17] = experiment: Antimicrobial activity against Bacillus thuringiensis assessed as zone of inhibition at 30 uL for 24 hrs at 30 degC by disk diffusion test; assay type: functional; outline: as §5
MCF7 [18] = experiment: Induction of necrosis in human MCF7 cells at 20 uM after 48 hrs by Hoechst 33258/propidium iodide staining based phase contrast microscopic analysis; assay type: functional; outline: as §2
Candida tropicalis = experiment: Antimicrobial activity against Candida tropicalis assessed as zone of inhibition at 30 uL for 24 hrs at 30 degC by disk diffusion test; assay type: functional, organism-based; outline: as §5
Bacillus cereus [19] = experiment: Antimicrobial activity against Bacillus cereus ATCC 11778 assessed as zone of inhibition at 30 uL for 24 hrs at 30 degC by disk diffusion test; assay type: functional; outline: as §5
SAOS-2 [20] = experiment: Induction of apoptosis in human Saos2 cells at 20 uM after 48 hrs by Hoechst 33258/propidium iodide staining based phase contrast microscopic analysis; assay type: functional; outline: as §2
Candida albicans = experiment: Antimicrobial activity against Candida albicans ATCC 10231 assessed as zone of inhibition at 30 uL for 24 hrs at 30 degC by disk diffusion test; assay type: functional, organism-based; outline: as §5
Escherichia coli = experiment: Antimicrobial activity against Escherichia coli ATCC 25922 assessed as zone of inhibition at 30 uL for 24 hrs at 37 degC by disk diffusion test; assay type: functional, organism-based; outline: as §1
HeLa [21] = experiment: Induction of necrosis in human HeLa cells at 20 uM after 48 hrs by Hoechst 33258/propidium iodide staining based phase contrast microscopic analysis; assay type: functional; outline: as §2
HeLa [22] = experiment: Induction of apoptosis in human HeLa cells at 20 uM after 48 hrs by Hoechst 33258/propidium iodide staining based phase contrast microscopic analysis; assay type: functional; outline: as §2
[23] = system: Staphylococcus epidermidis; experiment: Antimicrobial activity against Staphylococcus epidermidis ATCC 12228 assessed as zone of inhibition at 30 uL for 24 hrs at 37 degC by disk diffusion test; assay type: functional, organism-based; outline: as §1
[24] = Antiproliferative activity against human Saos2 cells after 24 and 72 hrs by MTT assay; assay type: functional, cell-based; conditions: SAOS-2; outline: as §3
Enterococcus faecalis = experiment: Antimicrobial activity against Enterococcus faecalis ATCC 29212 assessed as zone of inhibition at 30 uL for 24 hrs at 37 degC by disk diffusion test; assay type: functional, organism-based; outline: as §1
Nakaseomyces glabratus = experiment: Antimicrobial activity against Candida glabrata assessed as zone of inhibition at 30 uL for 24 hrs at 30 degC by disk diffusion test; assay type: functional, organism-based; outline: as §5
Pseudomonas aeruginosa = experiment: Antimicrobial activity against Pseudomonas aeruginosa ATCC 35032 assessed as zone of inhibition at 30 uL for 24 hrs at 37 degC by disk diffusion test; assay type: functional, organism-based; outline: as §1
Staphylococcus aureus = experiment: Antimicrobial activity against Staphylococcus aureus ATCC 25923 assessed as zone of inhibition at 30 uL for 24 hrs at 37 degC by disk diffusion test; assay type: functional, organism-based; outline: as §1
Micrococcus luteus = experiment: Antimicrobial activity against Micrococcus luteus ATCC 9341 assessed as zone of inhibition at 30 uL for 24 hrs at 30 degC by disk diffusion test; assay type: functional, organism-based; outline: as §5
HT-29 [25] = experiment: Antiproliferative activity against human HT-29 cells after 24 and 72 hrs by MTT assay; assay type: functional, cell-based; outline: as §3

Row | IC50 (HeLa [2]) [µM] | MIC (Bacillus subtilis [3]) [µg/mL] | IC50 (MCF7 [6]) [µM] | MIC (Bacillus cereus [7]) [µg/mL] | IC50 (Caco-2 [9]) [µM] | IC50 (HL-60 [14]) [µM] | MIC (Bacillus thuringiensis [15]) [µg/mL] | SMILES | diameter of the inhibition zone (DIZ) (Klebsiella pneumoniae) | Activity (HL-60 [1]) [%] | Activity (HL-60 [4]) [%] | diameter of the inhibition zone (DIZ) (Cyberlindnera jadinii) | Activity (HT-29 [5]) [%] | Activity (HT-29 [8]) [%] | Activity (MCF7 [10]) [%] | Activity (SAOS-2 [11]) [%] | diameter of the inhibition zone (DIZ) (Saccharomyces cerevisiae) | diameter of the inhibition zone (DIZ) (Bacillus subtilis [12]) [mm] | Activity (Caco-2 [13]) [%] | diameter of the inhibition zone (DIZ) (Salmonella typhimurium) | Activity (Caco-2 [16]) [%] | further results
1 | 116 | 32 (≈ 60.6 µM) | 10.8 | 64 (≈ 121 µM) | 28.2 | 5.98 | 64 (≈ 121 µM) | CC(=O)O[C@H]1CC[C@]2(C)[C@H]3CC=C4[C@@H]5CC(C)(C)CC[C@]5(C(=O)O)CC[C@@]4(C)[C@]3(C)CC[C@H]2[C@]1(C)/C=N\O | inactive | 6 | 52 | inactive | 28 | 0.6 | 5 | 46 | inactive | 13 | 17 | inactive | 0 | diameter of the inhibition zone (DIZ) (Proteus vulgaris): inactive; diameter of the inhibition zone (DIZ) (Bacillus thuringiensis [17]): 12 mm; Activity (MCF7 [18]): 55%; diameter of the inhibition zone (DIZ) (Candida tropicalis): inactive; diameter of the inhibition zone (DIZ) (Bacillus cereus [19]): 12 mm; Activity (SAOS-2 [20]): 1%; diameter of the inhibition zone (DIZ) (Candida albicans): inactive; diameter of the inhibition zone (DIZ) (Escherichia coli): inactive; Activity (HeLa [21]): 64%; Activity (HeLa [22]): 0%; diameter of the inhibition zone (DIZ) [23]: inactive; IC50 [24]: 8.95 µM; diameter of the inhibition zone (DIZ) (Enterococcus faecalis): inactive; diameter of the inhibition zone (DIZ) (Nakaseomyces glabratus): inactive; diameter of the inhibition zone (DIZ) (Pseudomonas aeruginosa): inactive; diameter of the inhibition zone (DIZ) (Staphylococcus aureus): inactive; diameter of the inhibition zone (DIZ) (Micrococcus luteus): inactive; IC50 (HT-29 [25]): 6.71 µM
2 | 110 | 32 (≈ 54.6 µM) | 7.5 | 32 (≈ 54.6 µM) | 30.4 | 12.8 | 32 (≈ 54.6 µM) | CC(=O)O[C@H]1CC[C@]2(C)[C@H]3CC=C4[C@@H]5CC(C)(C)CC[C@]5(C(=O)O)CC[C@@]4(C)[C@]3(C)CC[C@H]2[C@]1(C)/C=N/NC(N)=S | inactive | 2 | 67 | inactive | 26 | 3 | 6 | 61 | inactive | 14 | 29 | inactive | 3 | diameter of the inhibition zone (DIZ) (Proteus vulgaris): inactive; diameter of the inhibition zone (DIZ) (Bacillus thuringiensis [17]): 14 mm; Activity (MCF7 [18]): 63%; diameter of the inhibition zone (DIZ) (Candida tropicalis): inactive; diameter of the inhibition zone (DIZ) (Bacillus cereus [19]): 14 mm; Activity (SAOS-2 [20]): 2%; diameter of the inhibition zone (DIZ) (Candida albicans): inactive; diameter of the inhibition zone (DIZ) (Escherichia coli): inactive; Activity (HeLa [21]): 65%; Activity (HeLa [22]): 2%; diameter of the inhibition zone (DIZ) [23]: inactive; IC50 [24]: 10.1 µM; diameter of the inhibition zone (DIZ) (Enterococcus faecalis): inactive; diameter of the inhibition zone (DIZ) (Nakaseomyces glabratus): inactive; diameter of the inhibition zone (DIZ) (Pseudomonas aeruginosa): inactive; diameter of the inhibition zone (DIZ) (Staphylococcus aureus): inactive; diameter of the inhibition zone (DIZ) (Micrococcus luteus): inactive; IC50 (HT-29 [25]): 13.3 µM
